Test results reported in ChEMBL document CHEMBL4334478, “Isolation, Structural Elucidation, Optical Resolution, and Antineuroinflammatory Activity of Phenanthrene and 9,10-Dihydrophenanthrene Derivatives from Bletilla striata” (J Nat Prod, 2019).
pIC50: −log10 of the molar value.

Tested on: BV-2
Assay: Antineuroinflammatory activity against mouse BV2 cells assessed as inhibition of LPS-induced NO production incubated for 24 hrs by Griess assay
Type: functional, cell-based
Settings: for pIC50: Mus musculus, BV-2, 24 h, read-out: IC50; call rule not given here
In short: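 Griess read-out of nitrite in LPS-stimulated BV-2 microglia, with cell viability checked in parallel by MTT. Minocycline served as positive control. IC50 values are reported as mean ± SEM.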

Row | pIC50 | IC50 (bv-2) | SMILES
1 | 4.61 | – | COc1cc([C@H]2Oc3cc4c(cc3[C@@H]2COC(C)=O)-c2c(cc(O)cc2OC)CC4)ccc1O
2 | 4.92 | – | COc1cc(O)cc2c1-c1cc(-c3c(O)cc(OC)c4c3CCc3cc(O)ccc3-4)c(O)cc1CC2
3 | 4.52 to 4.92 | – | COc1cc(O)c2c(c1Cc1ccc(O)cc1)CCc1cc(O)ccc1-2
4 | 5.30 | – | COc1cc2c(ccc3c(-c4c(O)cc(OC)c5c4ccc4cc(O)ccc45)c(O)cc(OC)c32)cc1O
5 | 4.66 | – | COc1cc(O)cc2c1-c1cc(-c3c(O)cc(OC)c4c3ccc3cc(O)ccc34)c(O)cc1CC2
6 | 4.75 | – | OC[C@H]1O[C@@H](Oc2ccc(Cc3c(O)ccc4c3CCc3cc(O)ccc3-4)cc2)[C@H](O)[C@@H](O)[C@@H]1O
7 | 5.72 | – | COc1cc(O)cc(CCc2cccc(O)c2)c1-c1c(OC)cc(O)c2c1CCc1cc(O)ccc1-2
8 | 4.46 | – | COc1c(Cc2ccc(O)cc2)c(O)cc2c1-c1ccc(O)cc1CC2
9 | 4.52 | – | COc1c(O)c(O)cc2ccc3cc(O)ccc3c12
10 | 4.73 | – | COc1cc([C@@H]2Oc3cc(OC)c4c(c3[C@H]2CO)CCc2cc(O)ccc2-4)cc(OC)c1O
11 | 4.82 | – | COc1cc(O)cc2c1-c1ccc(O)cc1CC2
12 | 4.45 to 4.57 | – | CN(C)c1ccc(O)c2c1C[C@H]1C[C@H]3[C@H](N(C)C)C(O)=C(C(N)=O)C(=O)[C@@]3(O)C(O)=C1C2=O [MINOCYCLINE]
13 | 4.40 | – | COc1cc(O)c2c(c1-c1c(OC)cc(O)c3c1CCc1cc(O)ccc1-3)CCc1cc(O)ccc1-2
14 | 4.22 | – | COc1cc(CCc2cccc(O)c2)c(-c2c(O)cc(O)c3c2CCc2cc(O)ccc2-3)c(OC)c1
15 | 4.03 | – | COc1c(O)cc2c(c1OC)-c1ccc(O)cc1CC2 [ERIANTHRIDIN]
16 | 4.09 | – | COc1ccc2c(ccc3c(Cc4ccc(O)cc4)c(O)cc(OC)c32)c1
17 | – | Not Active | COc1cc(O)c2c(ccc3cc(O)ccc32)c1-c1c(OC)cc(O)c2c1ccc1cc(O)ccc12
18 | 4.31 | – | COc1ccc2c(c1O)CCc1c(Cc3ccc(O)cc3)c(O)cc(OC)c1-2

Row | SMILES | pIC50 | IC50 (bv-2)
19 | COc1c(O)ccc2c1ccc1c(-c3c(O)cc(OC)c4c3ccc3c(OC)c(O)ccc34)c(O)cc(OC)c12 | 6.00 | –
20 | COc1cc(O)c(-c2c(O)cc(OC)c3c2ccc2cc(O)ccc23)c2c1-c1ccc(O)cc1CC2 [CIRRHOPETALANTHRIN] | 4.33 | –
21 | COc1cc(O)c(Cc2ccc(O)cc2)c2ccc3cc(O)ccc3c12 | 4.52 | –
